From paper PMC4200025 (International Journal of Nanomedicine, 2014)

Assays:
Format in all cases: in vivo
[1] = Organ dye content 24 hours after IV injection; conditions: mice
How it was run: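 ND4 Swiss Webster mice (25–30 g, n=3 per group) were anaesthetised with IP pentobarbital (40 mg/kg). They received 0.24 mg/kg dye (conjugate dosed by dye content) via the tail vein. At 24 h, organs were dissected, minced, homogenised and extracted in DMSO for 4 h, then centrifuged at 9,000 rpm for 15 min. Supernatant fluorescence was read against a DMSO calibration curve (785 nm excitation) and normalised to organ mass.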

[2] = Two-compartment pharmacokinetic analysis of plasma data; conditions: ND4 Swiss Webster, mouse, iv, 0.24 mg/kg, distribution half-life, mice, IV 0.24 mg/kg dye, two-compartment model
[3] = Plasma dye concentration after IV injection; conditions: mice, 24 hours after IV injection

organ dye content, kidneys [1]: at background level
organ dye content, lungs [1]: at background level
half-life [2]: ~3.06 min
overall recovered percentage of injected dose (plasma plus organs) [3]: 2.6%
recovered percentage of injected dose in plasma [3]: 0.8%
Compound: CC1(C)C(/C=C/C=C/C=C/C=C2\N(CCCCS(=O)(=O)O)c3ccc4ccccc4c3C2(C)C)=[N+](CCCCS(=O)(=O)[O-])c2ccc3ccccc3c21 [ICG, indocyanine green]
